Screening data as filed in PubChem.
Shown are actives, neighbours in structure and some others; about 4.3% of the full set was active somewhere.
SMARCA2 activ = SMARCA2 function activation, primary screen; MG213 cells, MMTV-luciferase reporter, dexamethasone, overnight; activation, % at 9.1 µM; 1% of 370,000 active; AID 652017; in the data active = activation above about 7.8%;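 also: 0% = vehicle wells and 100% = reference activator wells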
SR-BI uptake up = activators of SR-BI mediated HDL lipid uptake; CHO ldlA[mSR-BI] cells, DiI-HDL uptake fluorescence, 3 h; 100 = double the neutral-control signal; activation, % at 12.5 µM; 0.096% of 320,000 active; AID 504775;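 active = mean replicate activation of at least 60% and every replicate at or above 60%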;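 also: 0% = median plate neutral-control signal and 100% = twice that signal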
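Assay system: CHO ldlA[mSR-BI] cells, LDL receptor-null, SR-BI overexpressing; medium: Ham's F12 with 0.5% BSA, HEPES 25 mM, pH 7.4; also added: DiI-HDL 10 µg/mL; timing: 3 h uptake period with compound, 37 °C; signal: DiI fluorescence, bottom read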
Lipid droplet = modulators of hepatic lipid droplet formation | inhibition, % at 6.5 µM | AML12 mouse hepatocytes, oleate lipid droplets, BODIPY imaging | AID 1656 | 0.4% of 240,000 active;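 active = lipid droplet intensity inhibited by at least 50%, with more than 500 cells counted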
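Assay system: AML12 mouse liver cells | Compound dosing: One dose, 6.5 µM compound | Read-out basis: Droplet intensity reduction, % inhibition | Measured by: Fluorescence imaging, 20x objective, two fields per well | Schedule: Overnight treatment with compound plus oleate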
Yeast superoxide = lowers age-related superoxide in aged yeast cells. AID 2690. superoxide response (% of plate mean), % at 10 µM. S. cerevisiae aged cells, superoxide DHE fluorescence; active compounds read low. 0.18% of 330,000 active;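 active = superoxide response under a set limit, about three screen SD below normal, cut at about 65% in these data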;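 also: yeast aged for seven days with compound at 30 °C before DHE staining; 100% = average MFI of all compound-treated wells on the plate with controls excluded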
SR-BI HDL uptake = mouse SR-BI HDL lipid transfer inhibition; AID 488896; ldlA[mSR-BI] CHO cells, DiI-HDL uptake fluorescence, 3 h; inhibition, % at 12.5 µM; 0.96% of 320,000 active; Q61009;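 active = mean replicate inhibition of at least 70% and a set share of replicates each scoring 70 or more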;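 also: 0% = median of neutral control wells and 100% = median of positive control wells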
AHR activator = human AHR activation | activation, % at 5 µM | AHR-responsive luciferase reporter cells, luminescence | 2.5% of 320,000 active | AID 2796 | P35869; in the data active = activation above about 47%;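 also: 0% = vehicle wells and 100% = reference agonist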
AHR act cf = human AHR activation, confirmation; 87% of 2,300 active; activation, % at 9 µM; AID 2845; shares compounds with AHR activator; human cells, AHR-responsive luciferase reporter, luminescence; in the data active = activation above about 49%;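 also: HepG2 hepatoma cells carrying a DRE-driven firefly luciferase reporter; 0% = vehicle wells and 100% = reference agonist wells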
PXR counter = PXR activation, counter-screen for AHR activators. activation, % at 11.6 µM. 88% of 2,300 active. AID 434939. shares compounds with AHR activator. cell-based PXR reporter, luciferase luminescence; in the data active = activation above about 11%;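 also: human hepatoma DPX-2 cells expressing full-length human PXR; 0% = DMSO and 100% = reference agonist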
Starred values were filed as active, the others as inactive; / = no result shown.

SMILES	SMARCA2 activ	SR-BI uptake up	Lipid droplet	Yeast superoxide	SR-BI HDL uptake	AHR activator	AHR act cf	PXR counter
CC(C)c1ccc(S(=O)(=O)/N=C2\C=C(NS(=O)(=O)c3ccccc3)C(=O)c3ccccc32)cc1	-4	3	-8	107	-3	83*	20	130*
COc1ccccc1/C=C/C(=O)N1CCCC1	-4	-22	14	104	22	84*	102*	17*
CCc1cccc(NC(=O)C2CCCN(c3cnccn3)C2)c1 (configuration not stated)	-3	16	2	98	-16	91*	58*	41*
CN(C)c1ccc(-c2nn3c(-c4ccco4)nnc3s2)cc1	4	/	/	/	/	/	/	/
CC(C)N(c1cc(=O)nc2ccccn12)C(C)C	2	/	/	/	/	/	/	/
CCCC(=O)N1CCC[C@]2(CC[C@@H](CCC(C)=O)O2)C1	-4	/	/	/	/	/	/	/
C[C@H](CCC(=O)N(c1ccccc1)c1ccccc1)CC1CCCCC1	-7	/	/	/	/	/	/	/
CCCCCCn1c(SCCCC)nc2c1c(=O)[nH]c(=O)n2C	0	-24	4	95	24	0	/	/
C=CCNC(=S)N/N=C/c1cn(C)c2ccccc12	0	/	7	92	/	95*	74*	167*
Cc1cccc(OCCn2c(=S)[nH]c3ccccc32)c1	-1	6	18	108	-6	81*	90*	74*
O=C(Nc1ccc2c(c1)OCO2)c1cc(-c2ccncc2)nc2ccccc12	-1	-58	1	117	58	94*	95*	35*
Nc1nc(Cl)nc2c1ncn2[C@@H]1O[C@H](CO)[C@@H](O)[C@@H]1F	1	/	/	/	/	/	/	/
Cn1ccs/c1=N\C(=O)Nc1cccc(C(F)(F)F)c1	1	-4	22	136	4	106*	111*	60*
O=C(CSc1nnc(-c2ccccc2)n1Cc1ccco1)Nc1ccc(S(=O)(=O)N2CCCC2)cc1	-4	0	/	97	0	0	/	/
CN1[C@@H](Cc2ccccc2)COc2cccc(N3CCCC3)c2S1(=O)=O	5	/	/	/	/	/	/	/
Cc1nn(-c2ccccc2)c2sc(C(=O)NCCc3ccc(Cl)cc3)cc12	-6	/	/	/	/	/	/	/
CCCC[C@H](C(=O)N(C)c1cccc(OC)c1)[C@@H](O)c1ccc(Cl)cc1	-4	/	/	/	/	/	/	/
Cc1nn2c(-c3ccc(F)cc3)ccnc2c1Br	-3	6	1	77	-6	82*	109*	25*
O=c1c(-c2ccco2)nc2ccccc2n1C(c1ccccn1)c1nc2ccccc2[nH]1 (configuration not stated)	-6	/	/	/	/	/	/	/
Cc1cc(C)n(-c2nc3c(c(=O)[nH]c(=O)n3C)n2CC(O)c2ccccc2)n1 (configuration not stated)	2	5	-3	90	-5	80*	78*	45*
COc1ccc(OC)c(CCNC(=O)CCc2cn(C)c3ccccc23)c1	-1	-23	-14	87	23	18	/	/
CC(C)C[C@@H](CCCc1ccccc1)CCC(=O)N(c1ccccc1)c1ccccc1	-4	/	/	/	/	/	/	/
CCn1c(O)c(N=NC(=S)NCC2CCCO2)c2ccccc21 (configuration not stated)	2	5	6	96	-5	20	/	/
COc1ccc(CCN2Cc3c(N)cccc3C2=O)cc1OC	-3	4	/	100	-4	83*	1	12*
COc1ccc(-n2c(COc3ccc(C)cc3)nnc2SCC(=O)c2ccc(-c3ccccc3)cc2)cc1	0	/	/	/	/	/	/	/
Cc1cc(NC(=O)c2cccnc2)ccc1NC(=O)c1cc2ccccc2o1	-4	-70	10	88	70	-4	/	/
CCc1ccc(-c2csc(-c3c[nH]c4ccccc34)n2)cc1	1	-14	-3	123	14	87*	124*	29*
